# The list is not random: actives were taken first. Their share in the collection is about 3.5%.
# MrgX1 agonist: human MrgX1 receptor agonism, primary screen; MrgX1-HEK293 cells, Fluo-4 calcium fluorescence, agonist mode; active compounds read high; 310,000 compounds, 0.44% hits; Q96LB2; B-score at 10 µM;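 active = calcium response B-score plate-corrected fluorescence ratio at least 3 library SD, with starting fluorescence B-score inside 5 SD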
# Target sequence (Q96LB2 whole entry, looked up): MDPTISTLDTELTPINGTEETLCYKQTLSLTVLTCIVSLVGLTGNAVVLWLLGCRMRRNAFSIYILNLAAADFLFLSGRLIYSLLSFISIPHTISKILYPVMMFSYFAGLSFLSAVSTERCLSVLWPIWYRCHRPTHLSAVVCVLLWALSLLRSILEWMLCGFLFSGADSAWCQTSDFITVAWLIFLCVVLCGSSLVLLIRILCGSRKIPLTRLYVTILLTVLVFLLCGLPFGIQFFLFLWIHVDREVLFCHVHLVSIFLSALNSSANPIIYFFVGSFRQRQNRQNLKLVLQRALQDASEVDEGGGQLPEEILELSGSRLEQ
#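 Material: MrgX1-expressing HEK293 cells; input: 15,000 cells per well; doses: test compound given as first of three sequential additions; schedule: overnight plating before 1 h dye loading; technique: Fluo-4 NW calcium-flux fluorescence, kinetic read; evaluation: baseline-normalised fluorescence change ratio, B-scored; control set: plate-wise positive and negative controls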
# RGS4 inh: inhibitors of human RGS4; 310,000 compounds, 0.45% hits; HEK293 M3R/RGS4 inducible, Fluo-4 calcium flux; active compounds read high; triggered by carbachol at its EC20; B-score at 10 µM; P49798; AID 463165;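 active = B-score, a plate-corrected calcium signal, over three deviations above library mean, with baseline fluorescence within five deviations of library mean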;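 note: RGS4 expression induced by doxycycline in cells with stable M3 receptor; B-score is computed from the integrated fluorescence ratio over baseline after carbachol; higher B-score means a larger calcium signal and so more RGS4 inhibition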
# RGS4 act: potentiators or activators of RGS4; HEK293 M3R/inducible RGS4, carbachol calcium flux Fluo4; active compounds read low; B-score at 10 µM; 310,000 compounds, 0.92% hits;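 active = B-score of the integrated calcium signal more than 4 SD below the library mean, with starting fluorescence not abnormally high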;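 note: negative B-score means reduced calcium response which marks RGS4 activation or potentiation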
#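 Reagent: ECmax carbachol challenge; Test system: M3R-expressing HEK293 line, RGS4 induced by doxycycline; Schedule: overnight RGS4 induction, 30 min dye load 37 °C, 20 min compound RT; Detection: calcium dye Fluo4 fluorescence; Read-out: Agonist-evoked peak-minus-minimum fluorescence over baseline, integrated ratio, B score.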
# MrgX1 PAM: human MrgX1 positive allosteric modulation, primary screen. Q96LB2. MrgX1-HEK293, Fluo-4 calcium flux, FDSS; active compounds read high. B-score at 10 µM. 310,000 compounds, 0.63% hits. AID 588675;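 active = plate-corrected calcium response at least 3 library SD above typical, normal starting fluorescence, not activating the receptor alone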;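 note: compound read alongside a low EC10 to EC30 dose of BAM8-22 agonist; peak minus trough fluorescence over baseline measured at the second addition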
# MrgX1 antag: human MrgX1 receptor antagonism, primary screen; AID 588676; MRGX1-HEK293 calcium flux, Fluo-4, BAM8-22 antagonism; active compounds read low; B-score at 10 µM; 310,000 compounds, 1.3% hits;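 active = calcium-response B-score plate-corrected more than 3 library SD below zero, starting fluorescence within 5 deviations, no agonist response on first addition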;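 note: peak minus trough fluorescence over baseline after final BAM8-22 challenge near maximal dose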
# MrgX1 antag conf: human MrgX1 receptor antagonism, re-confirmation screen | shares compounds with MrgX1 antag | MrgX1-HEK293, BAM8-22 calcium flux, Fluo-4; active compounds read low | remaining BAM8-22 calcium response % of control (active compounds read low), % at 10 µM | 2,300 compounds, 19% hits;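 active = remaining agonist calcium response no higher than 100% minus 3 SD of agonist-only control wells, with starting fluorescence near control levels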;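 note: agonist BAM8-22 given at a near maximal EC90 to ECmax level; peak minus minimum fluorescence divided by baseline after agonist addition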
# HEK293 Ca flux: activity in parental HEK293 cells lacking MrgX1; shares compounds with MrgX1 antag; Fluo-4 calcium fluorescence, FDSS; fluorescence ratio F(max-min)/F0 at 10 µM; 4,000 compounds, 2% hits; AID 624111;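 active = duplicate-averaged calcium fluorescence ratio at least three times the standard deviation of buffer wells, a nonspecific response in parental cells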
# HEK293 Ca counter: activity in parental HEK293 cells without MrgX1. parental HEK293 calcium flux, Fluo-4 fluorescence ratio; active compounds read high. fluorescence ratio F(max-min)/F0 at 10 µM. shares compounds with MrgX1 antag. 4,000 compounds, 0.4% hits;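 active = calcium fluorescence ratio, averaged over duplicates, at least 3 SD of the buffer-well ratio, meaning a nonspecific response in receptor-free cells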;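 note: untransfected parental HEK293 lacking MrgX1 used as counterscreen for MrgX1 allosteric activators; fluorescence change taken during the second addition on a kinetic imager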
# HEK293 Ca cntr2: activity in parental HEK293 cells lacking MrgX1 receptor. shares compounds with MrgX1 antag. Fluo-4 calcium fluorescence (FDSS); active compounds read high. fluorescence ratio F(max-min)/F0 at 10 µM. 4,000 compounds, 8.7% hits;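 active = calcium fluorescence ratio at least three times the spread of buffer wells, meaning a non-specific response in parental cells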
# Active calls of the source: *; i = inactive; nt = no result given.
SMILES,MrgX1 agonist,RGS4 inh,RGS4 act,MrgX1 PAM,MrgX1 antag,MrgX1 antag conf,HEK293 Ca flux,HEK293 Ca counter,HEK293 Ca cntr2
COc1ccc(C(=O)CN2CCOCC2)cc1F,i,i,i,i,-5.17*,i,i,i,i
Nc1ccc([As](=O)(O)O)cc1,i,i,i,i,-6.01*,i,i,i,i
CCn1cc(/C=c2/sc3n(c2=O)C2c4ccccc4OC(C)(N=3)C2C(=O)OC)c(C)n1 (stereo unspecified),i,i,i,i,i,nt,nt,nt,nt
C/C=C1/CN2C3CC1C(CO)(C(=O)OC)C2Cc1c3n(C)c2ccccc12 (stereo unspecified),i,i,i,i,i,nt,nt,nt,nt
CCCNC(=O)N1[C@H]2CC[C@@H]1C(C(=O)OC)=C(c1ccccc1)C2,i,i,i,i,i,nt,nt,nt,nt
CC(C)CNC(=O)c1c(N)n(Cc2ccc3c(c2)OCO3)c2nc3ccccc3nc12,i,i,i,i,-5.96*,i,i,i,53.6*
O=C1NC(=O)C(CCc2ccccn2)(Cc2ccc3c(c2)OCO3)C(=O)N1CCc1ccccc1 (stereo unspecified),i,i,i,i,-5.24*,i,i,i,i
O=C(CCC(=O)N1C[C@H]2C[C@@H](C1)c1cccc(=O)n1C2)NCc1ccccc1,i,i,i,i,i,nt,nt,nt,nt
Cc1cc(OC(C)C(=O)NCC(O)c2ccccc2)c2c3c(c(=O)oc2c1)CCC3 (stereo unspecified),i,i,i,i,i,nt,nt,nt,nt
O=C(CN1CC(c2ccccc2)CC1=O)Nc1ccc(F)cc1 (stereo unspecified),i,i,i,i,-10.2*,i,i,i,i
Cc1nnc(SCc2nc3ccccc3c(=O)n2-c2ccccc2Cl)n1N,i,i,i,i,-8.23*,82.4%*,i,i,i
COc1ccc(C(=O)Oc2cccc3cccnc23)cc1S(=O)(=O)N1CCOCC1,i,i,i,i,-5.97*,i,i,i,i
NC(=O)c1cn(C2OC(CO)C(O)C2O)c2ncnc(N)c12 (stereo unspecified),i,i,i,i,i,nt,nt,nt,nt
Cc1cccc(-n2c(O)c(/C=C/C=Nc3ccccc3)c(=O)[nH]c2=O)c1,i,i,i,i,i,nt,nt,nt,nt
CCc1nc2ccccc2c(=O)n1-c1ccccc1[N+](=O)[O-],i,i,i,i,i,nt,nt,nt,nt
Cc1cc(OC(C)C(=O)NCc2ccncc2)c2c3c(c(=O)oc2c1)CCC3 (stereo unspecified),i,i,i,i,i,nt,nt,nt,nt
CCCCCn1c(=O)c(C(=O)NC(C)c2ccccc2)c(O)c2ccccc21 (stereo unspecified),i,i,i,i,-4.75*,i,i,i,i
COc1ccc2c(c1)/C(=C/c1cnc[nH]1)C(=O)N2,i,i,i,i,i,nt,nt,nt,nt
CCCC1=C(C(=O)OCC)C2(C(=O)Nc3ccccc32)C(C#N)=C(N)O1 (stereo unspecified),i,i,i,i,-4.59*,i,i,i,i
c1ccc(CNCCc2ccc3c(c2)OCO3)nc1,i,i,i,i,i,nt,nt,nt,nt

# High-throughput results (PubChem)
